Measured values published in ChEMBL document CHEMBL3596166, “Bisabolane-Type Sesquiterpenoids from the Whole Plant of Parasenecio rubescens” (J Nat Prod, 2015).

Key:
HepG2 = assay: Cytotoxicity against human HepG2 cells assessed as inhibition of cell viability after 24 hrs by MTT assay; format: functional, cell-based; settings: HepG2, 24 h
B16 = assay: Cytotoxicity against mouse B16 cells assessed as inhibition of cell viability after 24 hrs by MTT assay; format: functional, cell-based; settings: B16, 24 h
MCF7 = assay: Cytotoxicity against human MCF7 cells assessed as inhibition of cell viability after 24 hrs by MTT assay; format: functional, cell-based; settings: MCF7, 24 h
Escherichia coli = assay: Antibacterial activity against Escherichia coli assessed as growth inhibition at 200 ug/ml after 24 hrs by paper disk diffusion method; format: functional; settings: read-out: DIZ
Procedure, shortened: (§1)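 Paper disk diffusion. About 0.1 mL of sample at 200 μg/mL applied to a 6 mm paper disk, air-dried, then placed on the inoculated culture dish and incubated 24 h at 37 °C. Read-out is inhibitory zone diameter (IZD). Penicillin G disks served as control for S. aureus and streptomycin disks for E. coli. Run in duplicate.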

Staphylococcus aureus = assay: Antibacterial activity against Staphylococcus aureus assessed as growth inhibition at 200 ug/ml after 24 hrs by paper disk diffusion method; format: functional; settings: read-out: DIZ; procedure, shortened: as §1

Structure (SMILES): COc1cccc2c1C(=O)c1c(O)c3c(c(O)c1C2=O)C[C@@](O)(C(=O)CO)C[C@@H]3O[C@H]1C[C@H](N)[C@H](O)[C@H](C)O1 [DOXORUBICIN]
- IC50 (HepG2): 23.2 µM
- IC50 (B16): 17.7 µM

Structure (SMILES): C=C(C(CC(O)C(C)(C)O)OC(=O)/C(C)=C\C)[C@H]1[C@H](OC(=O)/C(C)=C\C)[C@H]2O[C@@]2(C)[C@@H](OC(=O)/C(C)=C\C)[C@H]1OC(C)=O (some centres not stated)
- IC50 (HepG2): 40.8 µM
- IC50 (MCF7): 79.4 µM
- IC50 (B16): 42.5 µM

Structure (SMILES): CN[C@@H]1[C@H](O[C@H]2[C@H](O[C@H]3[C@H](O)[C@@H](O)[C@H](N=C(N)N)[C@@H](O)[C@@H]3N=C(N)N)O[C@@H](C)[C@]2(O)C=O)O[C@@H](CO)[C@H](O)[C@H]1O [STREPTOMYCIN]
- zone of inhibition at 200 µg/mL (Escherichia coli): 18 mm

Structure (SMILES): CC1(C)S[C@@H]2[C@H](NC(=O)Cc3ccccc3)C(=O)N2[C@H]1C(=O)O [PENICILLIN G]
- zone of inhibition at 200 µg/mL (Staphylococcus aureus): 25 mm

Structure (SMILES): C=C(C1CC(O)C(C)(C)O1)[C@H]1[C@H](OC(=O)/C(C)=C\C)[C@H]2O[C@@]2(C)[C@@H](OC(C)=O)[C@H]1OC(C)=O (some centres not stated)
- zone of inhibition at 200 µg/mL (Escherichia coli): 8 mm
- zone of inhibition at 200 µg/mL (Staphylococcus aureus): 8 mm

Structure (SMILES): C=C(C(CC(O)C(C)(C)OC)OC(=O)/C(C)=C\C)[C@H]1[C@H](OC(=O)/C(C)=C\C)[C@H]2O[C@@]2(C)[C@@H](OC(=O)/C(C)=C\C)[C@H]1OC(C)=O (some centres not stated)
- IC50 (HepG2): 96.6 µM
- IC50 (MCF7): 56.2 µM
- IC50 (B16): 49.6 µM

Structure (SMILES): C=C(C)C(O)CC(OC(=O)/C(C)=C\C)C(=C)[C@H]1[C@H](O)[C@H](OC(=O)/C(C)=C\C)[C@@](C)(O)[C@H](O)[C@@H]1OC(=O)/C=C(\C)CC (some centres not stated)
- IC50 (HepG2): 71.5 µM
- zone of inhibition at 200 µg/mL (Escherichia coli): 8 mm
- IC50 (MCF7): 78.9 µM
- IC50 (B16): 39.7 µM
- zone of inhibition at 200 µg/mL (Staphylococcus aureus): 9 mm
